High-throughput results as filed in PubChem BioAssay.
Sampled rows, rich in hits. Any-hit rate of the full collection: about 2.3%.
TRPC6 inhibitor: inhibitors of mouse TRPC6 channel | 310,000 compounds, 1.1% hits | HEK293-TRPC6, membrane potential dye, ACh-evoked depolarization; active compounds read low | Q61143 | B-score at 10 µM;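 active = B-score under library mean minus 3 SD, initial fluorescence not abnormally high, positive integrated signal ratio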;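 note: B-score derived from integrated fluorescence ratio over the kinetic read; more negative B-score means stronger inhibition of depolarization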
TRPC4 potent: allosterically enhances the mouse TRPC4 cation channel; Q9QUQ5; HEK293 TRPC4beta/mu-opioid, DAMGO EC20, Fluo-4 Ca2+ flux; active compounds read high; B-score at 10 µM; 310,000 compounds, 0.42% hits;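 active = B-score of calcium response area above 5 SD of library B-scores, with initial fluorescence ratio within 5 SD of library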;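 note: B-score of integrated fluorescence ratio over time as area under calcium response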
Target sequence (Q9QUQ5 whole entry, looked up): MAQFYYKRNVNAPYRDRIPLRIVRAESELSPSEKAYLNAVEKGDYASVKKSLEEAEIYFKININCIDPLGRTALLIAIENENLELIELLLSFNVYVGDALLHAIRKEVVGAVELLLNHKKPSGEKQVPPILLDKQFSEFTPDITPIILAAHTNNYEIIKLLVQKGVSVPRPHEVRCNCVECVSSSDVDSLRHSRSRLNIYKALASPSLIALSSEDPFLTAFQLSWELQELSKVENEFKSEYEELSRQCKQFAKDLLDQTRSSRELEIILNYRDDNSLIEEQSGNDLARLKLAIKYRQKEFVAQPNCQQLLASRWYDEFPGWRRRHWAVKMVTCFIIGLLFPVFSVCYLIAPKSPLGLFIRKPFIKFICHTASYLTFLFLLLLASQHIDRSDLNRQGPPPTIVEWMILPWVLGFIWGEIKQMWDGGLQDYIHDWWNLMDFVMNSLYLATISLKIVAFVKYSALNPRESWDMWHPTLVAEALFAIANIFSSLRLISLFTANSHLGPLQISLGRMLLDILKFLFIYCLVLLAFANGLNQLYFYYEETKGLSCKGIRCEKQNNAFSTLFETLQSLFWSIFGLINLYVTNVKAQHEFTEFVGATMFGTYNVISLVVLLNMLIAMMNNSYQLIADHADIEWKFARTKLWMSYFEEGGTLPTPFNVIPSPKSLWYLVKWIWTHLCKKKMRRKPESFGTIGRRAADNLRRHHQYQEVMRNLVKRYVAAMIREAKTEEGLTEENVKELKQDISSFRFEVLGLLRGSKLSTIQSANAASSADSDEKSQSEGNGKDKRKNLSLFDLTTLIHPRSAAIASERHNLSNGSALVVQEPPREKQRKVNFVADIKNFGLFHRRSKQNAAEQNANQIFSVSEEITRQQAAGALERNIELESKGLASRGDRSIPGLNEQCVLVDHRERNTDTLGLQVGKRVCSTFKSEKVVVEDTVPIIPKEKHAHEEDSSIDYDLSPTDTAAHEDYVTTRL
TRPC4 block: blocks the mouse TRPC4 cation channel; Q9QUQ5; HEK293 TRPC4beta/mu-opioid, DAMGO-evoked Fluo4 calcium flux; active compounds read low; B-score at 10 µM; 300,000 compounds, 0.39% hits;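 active = B-score over 3 SD under the library average, no early fluorescence shift, positive overall ratio signal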
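Signal: kinetic Fluo4 fluorescence imaging of calcium influx. Material: stable TRPC4beta/mu-opioid receptor HEK293 cells. Probe or stimulus: DAMGO in two steps, submaximal then maximal.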
TRPC4 agonist: activators of mouse TRPC4 channel. 310,000 compounds, 0.49% hits. B-score at 10 µM. HEK293 TRPC4beta/mu-opioid, Fluo4 calcium fluorescence; active compounds read high;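 active = B-score above 5 SD of library B-scores, and initial fluorescence ratio not above library mean plus 5 SD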;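 note: positive B-score marks a calcium rise read as TRPC4 activation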
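System – HEK293 cells stably co-expressing mouse TRPC4beta and mu-opioid receptor · Signal – Fluo4 calcium-sensitive dye fluorescence, kinetic, 1 Hz baseline · Benchmarks – buffer (low) and maximal DAMGO (high) · Read-out – B score of integrated fluorescence ratio per well · Incubation – dye loading 45 min room temperature, 110 s kinetic read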
TRPC6 act: activates the mouse TRPC6 cation channel; HEK293-TRPC6 membrane potential dye fluorescence; active compounds read high; 310,000 compounds, 0.13% hits; B-score at 10 µM;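 active = B-score of the integrated fluorescence ratio above library mean plus 3 SD, and starting fluorescence ratio within library mean plus 5 SD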;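 note: higher score means more depolarization so channel activation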
TRPC4 sel inh 2: mouse TRPC4 off-target activity of TRPC6 inhibitors, second screen; shares compounds with TRPC6 inhibitor; HEK293 TRPC4/MOR, membrane potential dye fluorescence; channel activated by saturating DAMGO dose; inhibition, % at 10 µM; 920 compounds, 42% hits;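 active = compounds whose fluorescence signal differed from control wells by over 3 SD, either direction, in both duplicate plates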
TRPC4 spec: tests whether TRPC6 inhibitors also affect mouse TRPC4. HEK293 TRPC4/mu-opioid, membrane potential fluorescence. 920 compounds, 61% hits. activity change, negative = inhibition, % at 10 µM. shares compounds with TRPC6 inhibitor. AID 2777;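 active = rise or fall in signal beyond 3 SD of buffer-only wells in both replicate plates, either sign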;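 note: integrated kinetic ratio of fluorescence range over baseline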
HEK293 MPD ctr 2-1: second check of TRPC6 inhibitor effects in parental HEK293 cells; shares compounds with TRPC6 inhibitor; signal change vs control, % at 10 µM; parental HEK293 membrane potential dye fluorescence; maximal acetylcholine challenge after compound addition; 920 compounds, 31% hits;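 active = membrane potential signal moving either way by over 3 SD of the maximum-effect control, in both duplicate plates, meaning non-specific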
HEK293 MPD ctr-1: parental HEK293 nonspecific activity of TRPC6 inhibitors; AID 2780; 920 compounds, 60% hits; membrane potential signal change, % at 10 µM; shares compounds with TRPC6 inhibitor; parental HEK293 membrane potential dye fluorescence;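 active = membrane potential signal shifting up or down by more than 3 SD of buffer-only wells, on both duplicate plates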
HEK293 MPD ctr-2: checks TRPC6 modulator effects in parental HEK293 cells; 2,400 compounds, 51% hits; AID 488924; membrane potential signal change, % at 10 µM; shares compounds with TRPC6 inhibitor; membrane potential dye fluorescence;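 active = membrane potential signal moves up or down beyond 5 SD from buffer-only wells, on both duplicate plates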
HEK293 MPD ctr 2-2: second check of TRPC6 modulator effects in parental HEK293 cells; membrane potential dye fluorescence; after compound, maximal acetylcholine stimulation; inhibition, % at 10 µM; shares compounds with TRPC6 inhibitor; 2,400 compounds, 14% hits;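 active = membrane potential signal drops by more than 5 SD from the mean control signal, in both duplicate plates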;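 note: plate controls were acetylcholine ECmax control wells for no effect and buffer only wells for full effect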
TRPC4 ctr mod: tests whether TRPC6 modulators also affect mouse TRPC4; 2,400 compounds, 69% hits; shares compounds with TRPC6 inhibitor; percent change from control (negative = decrease, positive = increase), % at 10 µM; HEK293 TRPC4/mu-opioid, membrane potential fluorescence;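 active = membrane potential signal moved up or down beyond 5 SD of buffer control wells, in both duplicate plates, actives on both sides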;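 note: plate controls were assay buffer wells for no effect and DAMGO maximal-effect wells for full effect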
TRPC4 ctr inh 2: second check of whether TRPC6 modulators also affect mouse TRPC4 | shares compounds with TRPC6 inhibitor | 2,400 compounds, 55% hits | AID 488928 | HEK293 TRPC4/mu-opioid, membrane potential dye fluorescence; stimulated with maximal-effect DAMGO | inhibition, % at 10 µM;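 active = drop in membrane potential signal beyond 5 SD of the control wells in both duplicate plates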;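 note: TRPC4 counter screen for TRPC6 hits run under conditions tuned for TRPC6 not TRPC4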
TRPC6 inh conf: confirmation of mouse TRPC6 inhibitors; 3,300 compounds, 43% hits; shares compounds with TRPC6 inhibitor; HEK293-TRPC6, membrane potential dye, ACh-evoked depolarization; AID 488960; inhibition, % at 10 µM;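 active = fluorescence ratio falls more than 5 SD below the full-stimulation control mean, in both duplicate runs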;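 note: integrated fluorescence ratio of peak minus minimum over baseline after agonist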
TRPC6 act conf: mouse TRPC6 activator confirmation; activation, % at 10 µM; AID 488961; shares compounds with TRPC6 inhibitor; 2,800 compounds, 11% hits; HEK293-TRPC6 membrane potential dye fluorescence, FDSS;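 active = ratio signal rise beyond 5 SD above unstimulated control wells' mean, seen in both duplicate runs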;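 note: plate controls were buffer EC0 wells for no effect and acetylcholine ECmax response for full effect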
Active calls of the source: *.

Screening O=C/C=C/c1c(-c2ccccc2)cc2oc3ccccc3cc1-2 returned TRPC6 inhibitor -9.3*, TRPC4 potent inactive, TRPC4 block inactive, TRPC4 agonist inactive, TRPC6 act inactive, TRPC4 sel inh 2 inactive, TRPC4 spec inactive, HEK293 MPD ctr 2-1 inactive, HEK293 MPD ctr-1 inactive, TRPC6 inh conf inactive and TRPC6 act conf inactive.
`CC(=O)c1ccc(C(=O)N(CCN(C)C)c2nc3c(Cl)cccc3s2)cc1` gave TRPC6 inhibitor inactive, TRPC4 potent inactive, TRPC4 block inactive, TRPC4 agonist inactive and TRPC6 act inactive.
Screening NCCCC(=O)N1c2ccccc2Sc2ccccc21 returned TRPC6 inhibitor -6.9*, TRPC4 potent inactive, TRPC4 block inactive, TRPC4 agonist inactive, TRPC6 act inactive, TRPC4 sel inh 2 inactive, TRPC4 spec inactive, HEK293 MPD ctr 2-1 inactive, HEK293 MPD ctr-1 inactive, TRPC6 inh conf inactive and TRPC6 act conf inactive.
Screening Fc1ccc(CNC2CCN(Cc3ccccc3)CC2)cc1 returned TRPC6 inhibitor inactive, TRPC4 potent inactive, TRPC4 block inactive, TRPC4 agonist inactive and TRPC6 act inactive.
For Cc1cccc(OC(=O)c2cn(C)nc2C(F)(F)F)c1C the results were TRPC6 inhibitor inactive, TRPC4 potent inactive, TRPC4 block inactive, TRPC4 agonist inactive and TRPC6 act inactive.
`CCOC(=O)CSc1nc2ccsc2c(=O)n1C1CCN(C(=O)OCC)CC1` gave TRPC6 inhibitor -6.8*, TRPC4 potent inactive, TRPC4 block inactive, TRPC4 agonist inactive, TRPC6 act 15*, HEK293 MPD ctr-2 133%*, HEK293 MPD ctr 2-2 inactive, TRPC4 ctr mod 34%*, TRPC4 ctr inh 2 inactive, TRPC6 inh conf inactive and TRPC6 act conf 60%*.
Screening O=c1c2ccccc2nnn1CSc1nnc(-c2cccnc2)n1-c1ccccc1F returned TRPC6 inhibitor inactive, TRPC4 potent inactive, TRPC4 block inactive, TRPC4 agonist inactive and TRPC6 act inactive.
For CCOC(=O)c1ccc(NC(=O)CCNS(=O)(=O)c2cc(Br)cnc2N)cc1 the results were TRPC6 inhibitor -6.9*, TRPC4 potent inactive, TRPC4 block inactive, TRPC4 agonist inactive, TRPC6 act inactive, HEK293 MPD ctr-2 inactive, HEK293 MPD ctr 2-2 inactive, TRPC4 ctr mod -20%*, TRPC4 ctr inh 2 inactive, TRPC6 inh conf 79%* and TRPC6 act conf inactive.
Screening CN(C)CCC(=O)c1ccc(Cl)cc1 returned TRPC6 inhibitor inactive, TRPC4 potent inactive, TRPC4 block inactive, TRPC4 agonist inactive and TRPC6 act inactive.
COc1ccc(-c2nc3cnccn3c2Nc2ccc(C)cc2)cc1 was read as TRPC6 inhibitor -6.2*, TRPC4 potent inactive, TRPC4 block inactive, TRPC4 agonist inactive, TRPC6 act inactive, HEK293 MPD ctr-2 -70%*, HEK293 MPD ctr 2-2 inactive, TRPC4 ctr mod -16%*, TRPC4 ctr inh 2 84%*, TRPC6 inh conf 61%* and TRPC6 act conf inactive.
`COC(=O)c1c(NC(C)=O)sc2c1CCN(Cc1ccccc1)C2` gave TRPC6 inhibitor -5.5*, TRPC4 potent inactive, TRPC4 block inactive, TRPC4 agonist inactive, TRPC6 act inactive, HEK293 MPD ctr-2 -196%*, HEK293 MPD ctr 2-2 inactive, TRPC4 ctr mod -34%*, TRPC4 ctr inh 2 37%*, TRPC6 inh conf inactive and TRPC6 act conf inactive.
For CN1CCCCc2c1nc1ccccc1c2N (tested in a mixture with another compound) the results were TRPC6 inhibitor -8.6*, TRPC4 potent inactive, TRPC4 block -7*, TRPC4 agonist inactive, TRPC6 act inactive, TRPC4 sel inh 2 4.5%*, TRPC4 spec -19%*, HEK293 MPD ctr 2-1 inactive, HEK293 MPD ctr-1 -252%*, TRPC6 inh conf 87%* and TRPC6 act conf inactive.
N=c1c(C(=O)NCC2CCCO2)cc2c(=O)n3ccccc3nc2n1Cc1ccco1 (stereo unspecified) was read as TRPC6 inhibitor -5.3*, TRPC4 potent inactive, TRPC4 block inactive, TRPC4 agonist inactive, TRPC6 act inactive, HEK293 MPD ctr-2 inactive, HEK293 MPD ctr 2-2 76%*, TRPC4 ctr mod 13%*, TRPC4 ctr inh 2 inactive, TRPC6 inh conf inactive and TRPC6 act conf inactive.
O=c1c2ccccc2nc(SCCN2CCCCC2)n1CCc1ccccc1 was read as TRPC6 inhibitor -7.8*, TRPC4 potent inactive, TRPC4 block inactive, TRPC4 agonist inactive, TRPC6 act inactive, TRPC4 sel inh 2 42%*, TRPC4 spec inactive, HEK293 MPD ctr 2-1 inactive, HEK293 MPD ctr-1 inactive, TRPC6 inh conf 68%* and TRPC6 act conf inactive.
`CSc1nc(NCC(C)C)c2c3c(sc2n1)CN(C)CC3` gave TRPC6 inhibitor inactive, TRPC4 potent inactive, TRPC4 block inactive, TRPC4 agonist inactive and TRPC6 act inactive.
